Assay results: ChEMBL document CHEMBL1123265, “Synthesis and antihypertensive activity of 4-(cyclic amido)-2H-1-benzopyrans” (1986)

Legend:
Assay type in all cases: functional
Rattus norvegicus [1] = experiment: Maximum fall in blood pressure was evaluated at an oral dose of 0.3 mg/kg in (SHR) spontaneous hypertensive rats
In short: (§1)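 Conscious spontaneously hypertensive rats (Okamoto-derived, 14–24 weeks old; systolic pressure >180 mmHg counted as hypertensive), six or more per dose level. Given orally by dosing needle into the esophagus as solution or suspension in 1% w/v methylcellulose. Systolic pressure read by tail cuff, each reading the mean of at least six recordings, taken before dosing and at intervals up to 6 h; maximum fall recorded.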

Rattus norvegicus [2] = experiment: Maximum fall in blood pressure was evaluated at an oral dose of 1.0 mg/kg in (SHR) spontaneous hypertensive rats; in short: as §1
Rattus norvegicus [3] = experiment: Maximum fall in blood pressure was evaluated at an oral dose of 0.1 mg/kg in (SHR) spontaneous hypertensive rats; in short: as §1
Rattus norvegicus [4] = experiment: Maximum fall in blood pressure was evaluated at an oral dose of 10.0 mg/kg in (SHR) spontaneous hypertensive rats; in short: as §1
Rattus norvegicus [5] = experiment: Maximum fall in blood pressure was evaluated at an oral dose of 10 mg/kg in (SHR) spontaneous hypertensive rats; in short: as §1
Rattus norvegicus [6] = experiment: Maximum fall in blood pressure was evaluated at an oral dose of 3.0 mg/kg in (SHR) spontaneous hypertensive rats; in short: as §1
Rattus norvegicus [7] = experiment: Maximum fall in blood pressure was evaluated at an oral dose of 0.03 mg/kg in (SHR) spontaneous hypertensive rats; in short: as §1

Structure (SMILES) | Max fall in blood pressure (Rattus norvegicus [1]) [%] | Max fall in blood pressure (Rattus norvegicus [2]) [%] | other results
CC1(C)C=C(N2CCCC2=O)c2cc(C#N)ccc2O1 | 47 | – | –
CC1(C)Oc2ccc(C#N)cc2C(N2CCSC2=O)[C@@H]1O (stereo partly specified) | 27 | 30 | –
CC1(C)Oc2ccc(C#N)cc2C(N2CCNCC2=O)[C@@H]1O (stereo partly specified) | 53 | – | Max fall in blood pressure (Rattus norvegicus [3]): 28%
CC1(C)Oc2ccc(C#N)cc2C(N2CCCCCC2=O)[C@@H]1O (stereo partly specified) | – | 10 | –
CC1(C)Oc2ccc(C=O)cc2C(N2CCCC2=O)[C@@H]1O (stereo partly specified) | – | – | Max fall in blood pressure (Rattus norvegicus [4]): 25%
CC1(C)Oc2c(cccc2[N+](=O)[O-])C(N2CCCC2=O)[C@@H]1O (stereo partly specified) | – | 7 | –
CC1(C)C=C(N2CCCCC2=O)c2cc(C#N)ccc2O1 | 25 | 55 | –
CC(=O)Nc1cc2c(cc1[N+](=O)[O-])C(N1CCCC1=O)[C@H](O)C(C)(C)O2 (stereo partly specified) | 62 | – | Max fall in blood pressure (Rattus norvegicus [3]): 37%
CC1(C)Oc2ccc(C#N)cc2C(N2CC[N+](C)(C)CC2=O)[C@@H]1O.[I-] (stereo partly specified) | – | 9 | –
COC(=O)c1ccc2c(c1)C(N1CCCCC1=O)[C@H](O)C(C)(C)O2 (stereo partly specified) | 13 | 42 | –
CC1(C)Oc2ccc(C#N)cc2C(N2CCCC2)[C@@H]1O (stereo partly specified) | 21 | 29 | Max fall in blood pressure (Rattus norvegicus [3]): 8%
CC1(C)Oc2ccc(C#N)cc2C(N2CCCC2=O)[C@@H]1OC=O (stereo partly specified) | 31 | 36 | –
CC1Oc2ccc([N+](=O)[O-])cc2C(N2CCCC2=O)[C@@H]1O (stereo partly specified) | – | – | Max fall in blood pressure (Rattus norvegicus [4]): 34%
CC(=O)c1ccc2c(c1)C(N1CCCCC1=O)[C@H](O)C(C)(C)O2 (stereo partly specified) | 29 | 66 | –
CC1(C)Oc2ccc(C#N)cc2C(N2CCCCCCC2=O)[C@@H]1O (stereo partly specified) | – | – | Max fall in blood pressure (Rattus norvegicus [4]): 11%
CC1(C)Oc2ccc(C#N)cc2C(N2CCSCC2=O)[C@@H]1O (stereo partly specified) | – | 9 | Max fall in blood pressure (Rattus norvegicus [5]): 12%
CC1(C)CC(N2CCCC2=O)c2cc(C#N)ccc2O1 (stereo unspecified) | – | 15 | Max fall in blood pressure (Rattus norvegicus [6]): 45%
CC1(C)Oc2ccc(C#N)cc2C(N2OCCC2=O)[C@@H]1O (stereo partly specified) | – | – | Max fall in blood pressure (Rattus norvegicus [4]): 19%
CC1(C)Oc2ccc(Cl)cc2C(N2CCCC2=O)[C@@H]1O (stereo partly specified) | – | 8 | Max fall in blood pressure (Rattus norvegicus [5]): 37%
CC1(C)Oc2ccc([N+](=O)[O-])cc2C(N2CCCC2=O)[C@@H]1O (stereo partly specified) | 27 | 63 | –
CC(=O)c1ccc2c(c1)C(N1CCCC1=O)[C@H](O)C(C)(C)O2 (stereo partly specified) | 33 | 56 | –
COC(=O)c1ccc2c(c1)C(N1CCCC1=O)[C@H](O)C(C)(C)O2 (stereo partly specified) | 11 | 20 | Max fall in blood pressure (Rattus norvegicus [5]): 44%
CC1(C)Oc2cc([N+](=O)[O-])c(N)cc2C(N2CCCC2=O)[C@@H]1O (stereo partly specified) | – | 25 | –
CC1(C)Oc2ccc(C#N)cc2C(N2CCCCC2=O)[C@@H]1O (stereo partly specified) | 49 | 59 | Max fall in blood pressure (Rattus norvegicus [7]): 27%; Max fall in blood pressure (Rattus norvegicus [3]): 46%
CC(=O)c1ccc2c(c1)C(N1CCCC1=O)=CC(C)(C)O2 | – | 48 | –

Structure (SMILES) | Max fall in blood pressure (Rattus norvegicus [1]) [%] | Max fall in blood pressure (Rattus norvegicus [2]) [%] | other results
CC1(C)Oc2ccc(C#N)cc2C(N2CCCC2=O)[C@@H]1O (stereo partly specified) | 39 | 47 | Max fall in blood pressure (Rattus norvegicus [3]): 13%
CC(=O)c1ccc2c(c1)C(N1CCN(C(=O)c3ccc(F)cc3)CC1=O)[C@H](O)C(C)(C)O2 (stereo partly specified) | – | – | Max fall in blood pressure (Rattus norvegicus [4]): 16%
CC1(C)Oc2ccc(C#N)cc2C(N2CCN(Cc3ccccc3)CC2=O)[C@@H]1O (stereo partly specified) | 26 | 35 | Max fall in blood pressure (Rattus norvegicus [3]): 10%
CC1(C)C=C(N2CCSC2=O)c2cc(C#N)ccc2O1 | 9 | 27 | –
CC(=O)Nc1cc2c(cc1[N+](=O)[O-])OC(C)(C)[C@@H](O)C2N1CCCC1=O (stereo partly specified) | – | 3 | Max fall in blood pressure (Rattus norvegicus [6]): 14%
CN1CCCN(C2=CC(C)(C)Oc3ccc(C#N)cc32)C1=O | – | 29 | –
CC1(C)C=C(N2CCCCCC2=O)c2cc(C#N)ccc2O1 | – | 15 | Max fall in blood pressure (Rattus norvegicus [5]): 36%
CC1(C)Oc2ccc(C#N)cc2C(N2CCOCC2=O)[C@@H]1O (stereo partly specified) | 26 | 27 | –
CC1(C)C=C(N2CCCC2=O)c2cc([N+](=O)[O-])ccc2O1 | – | 68 | –
CC1(C)Oc2ccccc2C(N2CCCC2=O)[C@@H]1O (stereo partly specified) | – | – | Max fall in blood pressure (Rattus norvegicus [5]): 9%
CC1(C)Oc2cc([N+](=O)[O-])ccc2C(N2CCCC2=O)[C@@H]1O (stereo partly specified) | 12 | 56 | Max fall in blood pressure (Rattus norvegicus [5]): 68%
CC(=O)N1CCN(C2c3cc(C#N)ccc3OC(C)(C)[C@H]2O)C(=O)C1 (stereo partly specified) | – | 17 | Max fall in blood pressure (Rattus norvegicus [6]): 23%
CC1(C)Oc2ccc(C#N)cc2C(N2CCN(C(=O)c3ccco3)CC2=O)[C@@H]1O (stereo partly specified) | – | 15 | Max fall in blood pressure (Rattus norvegicus [6]): 43%
CC1(C)Oc2ccc(C#N)cc2C(N2CCN(C(=O)c3ccccc3)CC2=O)[C@@H]1O (stereo partly specified) | – | – | Max fall in blood pressure (Rattus norvegicus [4]): 14%
CN1CCCN(C2c3cc(C#N)ccc3OC(C)(C)[C@H]2O)C1=O (stereo partly specified) | – | 23 | –
CCCCN1CCN(C2c3cc(C#N)ccc3OC(C)(C)[C@H]2O)C(=O)C1 (stereo partly specified) | 48 | 61 | Max fall in blood pressure (Rattus norvegicus [3]): 18%
CC1(C)Oc2ccc(C#N)cc2C(N2CCOC2=O)[C@@H]1O (stereo partly specified) | 20 | 29 | –
CC1(C)C=C(N2CCCC2=O)c2cc(Cl)ccc2O1 | – | – | Max fall in blood pressure (Rattus norvegicus [4]): 36%
CC(=O)O[C@H]1C(N2CCCC2=O)c2cc(C#N)ccc2OC1(C)C (stereo partly specified) | – | 30 | Max fall in blood pressure (Rattus norvegicus [6]): 39%
CC1(C)Oc2ccc(C#N)cc2C(N2CCCC2=S)[C@@H]1O (stereo partly specified) | 39 | – | Max fall in blood pressure (Rattus norvegicus [3]): 16%
O=C1CCCN1C1c2cc([N+](=O)[O-])ccc2OC[C@H]1O (stereo partly specified) | – | – | Max fall in blood pressure (Rattus norvegicus [4]): 5%
CN1CCN(C2c3cc(C#N)ccc3OC(C)(C)[C@H]2O)C(=O)C1 (stereo partly specified) | 37 | – | Max fall in blood pressure (Rattus norvegicus [3]): 20%
CC1(C)Oc2ccc(C#N)cc2C(N2CCCC2=O)C1O (single isomer, unassigned) [CROMAKALIM] | 47 | – | Max fall in blood pressure (Rattus norvegicus [3]): 31%
CC1(C)Oc2ccc(C#N)cc2[C@@H](N2CCCC2=O)[C@@H]1O (single isomer, unassigned) [LEVCROMAKALIM] | – | 23 | Max fall in blood pressure (Rattus norvegicus [4]): 46%
COC(=O)C1=C(C)NC(C)=C(C(=O)OC)C1c1ccccc1[N+](=O)[O-] [NIFEDIPINE] | – | 13 | Max fall in blood pressure (Rattus norvegicus [6]): 27%; Max fall in blood pressure (Rattus norvegicus [4]): 36%
